Source: PubChem BioAssay
TRPC6 inhibitor – blocks the mouse TRPC6 cation channel. Q61143. HEK293-TRPC6, membrane potential dye, ACh-evoked depolarization; stronger effect = lower value. B-score at 10 µM. actives 1.1% (n = 310,000). AID 2553;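 active = B-score under library mean minus 3 SD, initial fluorescence not abnormally high, positive integrated signal ratio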;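 note: B-score derived from integrated fluorescence ratio over the kinetic read; more negative B-score means stronger inhibition of depolarization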
TRPC6 act – activates the mouse TRPC6 cation channel; B-score at 10 µM; HEK293-TRPC6 membrane potential dye fluorescence; stronger effect = higher value; AID 2550; actives 0.13% (n = 310,000); Q61143;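 active = B-score of the integrated fluorescence ratio above library mean plus 3 SD, and starting fluorescence ratio within library mean plus 5 SD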;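 note: higher score means more depolarization so channel activation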
TRPC4 act – activators of mouse TRPC4 channel; Q9QUQ5; B-score at 10 µM; actives 0.49% (n = 310,000); HEK293 TRPC4beta/mu-opioid, Fluo4 calcium fluorescence; stronger effect = higher value; AID 2237;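 active = B-score above 5 SD of library B-scores, and initial fluorescence ratio not above library mean plus 5 SD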;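 note: positive B-score marks a calcium rise read as TRPC4 activation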
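Assay system: HEK293 stable line with TRPC4beta plus mu-opioid receptor; schedule: 45 min room-temperature Fluo4 loading, 110 s read; technique: kinetic Fluo4 calcium fluorescence; evaluation: integrated baseline-normalised fluorescence ratio, converted to per-well B score; controls: buffer (low) and maximal DAMGO (high)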
TRPC4 block – blocks the mouse TRPC4 cation channel | B-score at 10 µM | actives 0.39% (n = 300,000) | Q9QUQ5 | HEK293 TRPC4beta/mu-opioid, DAMGO-evoked Fluo4 calcium flux; stronger effect = lower value;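 active = B-score over 3 SD under the library average, no early fluorescence shift, positive overall ratio signal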
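Material: HEK293 cells with stable TRPC4beta plus mu-opioid receptor expression; probe or stimulus: DAMGO in two steps, submaximal then maximal; technique: Fluo4 calcium fluorescence by kinetic imaging, 5 s 1 Hz baseline; measure: integrated fluorescence ratio relative to baseline, converted to per-well B score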
TRPC4 PAM – allosterically enhances the mouse TRPC4 cation channel. Q9QUQ5. HEK293 TRPC4beta/mu-opioid, DAMGO EC20, Fluo-4 Ca2+ flux; stronger effect = higher value. B-score at 10 µM. actives 0.42% (n = 310,000);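 active = B-score of calcium response area above 5 SD of library B-scores, with initial fluorescence ratio within 5 SD of library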;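 note: B-score of integrated fluorescence ratio over time as area under calcium response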
An asterisk follows results filed as active; i = inactive. An excerpt weighted towards active compounds, which were near 2.3% of everything screened.

SMILES	TRPC6 inhibitor	TRPC6 act	TRPC4 act	TRPC4 block	TRPC4 PAM
CN(C)CCNc1nc(-c2ccccc2)nnc1C(F)(F)F	i	i	i	i	i
O=C(COC(=O)c1ccccc1NCCO)Nc1cccc(S(=O)(=O)NC2=NCCCCC2)c1	i	i	i	i	i
CCC1CCCCN1CCCNC(=O)c1ccc(CS(=O)(=O)c2ccccc2OC)o1 (centres undefined)	i	i	i	i	i
CCCC/C(O)=C1\C(=O)CC(C)(C)CC1=Nc1ccc(OC)cc1	i	i	i	i	12*
CCCCn1c(NCc2ccc(N(C)C)cc2)nc2ccccc21	i	i	i	-6*	i
COc1cc(NC(=O)CCN2CCN(C/C=C/c3ccccc3)CC2)cc(OC)c1	i	i	73*	i	10*
COc1ccccc1Nc1c2c(nc3ccccc13)CCC2	i	i	i	i	i
COC(=O)[C@@]1(Cc2ccc(F)cc2)[C@H]2c3cc(C(=O)N(C)C)n(CCc4ccccn4)c3C[C@H]2CN1C(=O)c1ccccc1	i	i	143*	i	i
CCOC(=O)C(C)Sc1nc2c(c(=O)[nH]c(=O)n2C)n1Cc1ccc(Cl)cc1 (centres undefined)	i	i	i	-6*	i
CN(C)CCCNc1ncnc2c1cnn2-c1ccccc1	i	i	i	i	25*
COc1cccc(-c2nn(C)c3sc(C(=O)NCCCN(C)Cc4ccccc4)cc23)c1	i	i	57*	i	i
CCc1ccc(C(=O)COC(=O)c2cncc(Br)c2)cc1	i	i	i	i	i
CC[n+]1c(/C=C/N(C)c2ccccc2)oc2ccc(F)cc21	i	i	i	i	i
CN1CCc2c(C#N)c(N3CCCCC3)nc(NCc3ccccc3)c2C1	i	i	i	i	13*
CCN(CC(=O)Nc1c(F)cccc1F)C(=O)/C=C/c1cn(Cc2ccccc2)nc1-c1cccnc1	i	i	i	i	i
CCOC(=O)CN1C(=O)N[C@@H](CCc2ccccc2)[C@@H](C(=O)OC)[C@H]1C	i	i	i	i	i
CN1CCCC(OC(=O)c2cc(Br)ccc2Cl)C1 (centres undefined)	i	i	126*	i	10*
Cc1sc2ncnc(NCC(c3ccco3)N3CCCC3)c2c1C (centres undefined)	i	i	163*	i	i
COc1cc(OC)cc(C(=O)Nc2cccc(NC(=O)c3ccccc3)c2)c1	i	i	i	i	i
COc1ccc(CCN=C(N)Nc2nc(C)cc(C)n2)cc1	i	i	i	-6*	i
CCCC(=O)N/C(N)=N/c1nc(C)c2ccccc2n1	i	i	i	i	19*
COc1ccc(OC)c(CN2CCC(CO)(CCOc3ccccc3)CC2)c1	i	i	i	i	i
CC(C)c1cc(-c2cc(C(=O)Nc3ccccc3)on2)nc(NCC2CC2)n1	i	i	i	i	i
O=[N+]([O-])c1ccc2[nH]nc(-c3ccccc3)c2c1	i	i	i	-6*	i
Cc1ccccc1-c1nc(CS(=O)(=O)CC(=O)NCCCN2CC(C)CC(C)C2)c(C)o1 (centres undefined)	i	i	66*	i	i
SMILES	TRPC6 inhibitor	TRPC6 act	TRPC4 act	TRPC4 block	TRPC4 PAM
Cc1ccc(S(=O)(=O)N2CCN(C(=O)CNC(=O)c3sc4ccccc4c3Cl)CC2)cc1	i	i	i	i	i
Cc1ccc(C2(O)CN(c3ccccc3C)C3=[N+]2CCS3)cc1 (centres undefined)	i	i	106*	i	i
Cn1cc(S(=O)(=O)N2CCOCC2)cc1C(=O)Nc1cccc(Cl)c1	i	i	i	i	i
Cc1cccc(NC2CCCCC2NS(=O)(=O)c2ccccc2)c1 (centres undefined)	i	i	i	i	13*
OCC1(Cc2ccccc2)CCCN(Cc2cnn(-c3ccccc3)c2)C1 (centres undefined)	i	i	i	-7*	i
CCOc1ccc2nc(C)cc(Nc3ccc(N4CCOCC4)cc3)c2c1	i	i	i	i	i
